Experimental data published in ChEMBL document CHEMBL1126013, “Synthesis and evaluation of some water-soluble prodrugs and derivatives of taxol with antitumor activity” (J Med Chem, 1992).

Columns and labels:
[1] = tested on: Mus musculus; assay: Tumor growth or regression measured as Percent treated by control at a dose of 10.5 mg/Kg to mice with MX-1 xenograft; format: functional
In short: (§1)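 Subrenal capsule MX-1 mammary xenograft in mice, run at the National Cancer Institute per NIH Publication No. 84-2635. %T/C = (Δ tumor weight treated / Δ tumor weight control) × 100 where tumors grew. Where tumors regressed, %T/C = (Δ tumor weight treated / initial control tumor weight) × 100.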

[2] = tested on: B16; assay: Percentage change in cell number of B16 melanoma cells treated with 10e-5 M dose; format: functional, Mus musculus
In short: (§2)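 B16 melanoma cells exposed to 10⁻⁵ or 10⁻⁶ M compound for 8 h, then rinsed three times with fresh medium. Cells then grown in drug-free medium for 48 h and counted. Result given as percent change relative to the cell number at time zero. Controls are the average of three experiments.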

[3] = tested on: Mus musculus; assay: Final average tumor weight was measured in mice induced with human mammary carcinoma at a dose of 42 mg/Kg; format: functional
In short: (§3)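 MX-1 human mammary carcinoma xenograft implanted under the renal capsule of mice. The study was run at the National Cancer Institute following the procedures of NIH Publication No. 84-2635. Average tumor weight was recorded at the start and end of treatment, and survivors were counted after 11 days. Dosed groups were compared with an untreated control group.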

[4] = tested on: Mus musculus; assay: Number of survivors after 11 days at a dose of 5.25 mg/Kg tested in 6 mice; format: functional; in short: as §3
[5] = tested on: Mus musculus; assay: Number of survivors after 11 days at a dose of 10.5 mg/Kg tested in 6 mice; format: functional; in short: as §3
[6] = tested on: B16; assay: Concentration required to inhibit the proliferation of B16 melanoma cells was determined; format: functional, cell-based; conditions: Mus musculus
[7] = tested on: Mus musculus; assay: Final average tumor weight was measured in mice induced with human mammary carcinoma at a dose of 5.25 mg/Kg; format: functional; in short: as §3
[8] = tested on: Mus musculus; assay: Tumor growth or regression measured as Percent treated by control at a dose of 5.25 mg/Kg to mice with MX-1 xenograft; format: functional; in short: as §1
[9] = tested on: Mus musculus; assay: Initial average tumor weight was measured in mice induced with human mammary carcinoma at a dose of 10.5 mg/Kg; format: functional; in short: as §3
[10] = tested on: B16; assay: Relative effect on B16 melanoma cell proliferation was determined [IC50 (taxol)/IC50 (derivative)]; format: functional, Mus musculus
[11] = tested on: Mus musculus; assay: Initial average tumor weight was measured in mice induced with human mammary carcinoma at a dose of 5.25 mg/Kg; format: functional; in short: as §3
[12] = tested on: B16; assay: Percentage change in cell number of B16 melanoma cells treated with 10e-6 M dose; format: functional, Mus musculus; in short: as §2
[13] = tested on: Mus musculus; assay: Initial average tumor weight was measured in mice induced with human mammary carcinoma at a dose of 42 mg/Kg; format: functional; in short: as §3
[14] = tested on: Mus musculus; assay: Final average tumor weight was measured in mice induced with human mammary carcinoma at a dose of 10.5 mg/Kg; format: functional; in short: as §3
[15] = tested on: Mus musculus; assay: Antitumor activity of taxoland the derivative against mammary carcinoma xenograft in mice; format: functional
In short: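 MX-1 human mammary carcinoma xenograft implanted under the renal capsule in mice. Study run at the National Cancer Institute following NIH Publication No. 84-2635. Tumor weights recorded at the start and at the end. Survivors counted after 11 days. %T/C = (Δ tumor weight treated/Δ tumor weight control) × 100 where the tumor grows, and (Δ tumor weight treated/initial control tumor weight) × 100 where it regresses.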

[16] = tested on: Mus musculus; assay: Tumor growth or regression measured as Percent treated by control at a dose of 42 mg/Kg to mice with MX-1 xenograft; format: functional; in short: as §1
[17] = tested on: Mus musculus; assay: Number of survivors after 11 days at a dose of 42 mg/Kg tested in 5 mice; format: functional; in short: as §3
[18] = organism: Bos taurus; assay: Relative effect on microtubular assembly (Tubulin polymerized by derivative/tubulin polymerized by taxol); format: functional
In short: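 Bovine brain tubulin, purified from microtubule-associated proteins by phosphocellulose chromatography, used at 10 μM. Turbidity followed at 350 nm. Polymer pelleted at 200000g, 37 °C, 4 min, depolymerized on ice, and protein measured by Bradford.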

[19] = Solubility in water; format: physicochemical; conditions: read-out: S

Question: With CC(=O)O[C@H]1C(=O)[C@]2(C)[C@@H](OC(=O)CN(C)C)C[C@H]3OC[C@@]3(OC(C)=O)[C@H]2[C@H](OC(=O)c2ccccc2)[C@]2(O)C[C@H](OC(=O)[C@H](OC(=O)CN(C)C)[C@@H](NC(=O)c3ccccc3)c3ccccc3)C(C)=C1C2(C)C.CS(=O)(=O)O.CS(=O)(=O)O as the compound, how does the T/C [1] read?
Answer: 193%

Question: And the “Change in cell number” value [2]?
Answer: -72%

Question: And the “Final average tumor weight” value [3]?
Answer: 4.35 mg

Question: And the No. of survivors [4]?
Answer: 6

Question: And the No. of survivors [5]?
Answer: 5

Question: What about the IC50 [6] of the same compound?
Answer: 0.042 µM

Question: And the “Final average tumor weight” value [7]?
Answer: 2.51 mg

Question: What about the T/C [8] of the same compound?
Answer: 70%

Question: What about the “Initial average tumor weight” value [9] of the same compound?
Answer: 0.59 mg

Question: And the Relative effect [10]?
Answer: 0.45

Question: What about the “Initial average tumor weight” value [11] of the same compound?
Answer: 0.71 mg

Question: What about the “Change in cell number” value [12] of the same compound?
Answer: 137%

Question: What about the “Initial average tumor weight” value [13] of the same compound?
Answer: 0.66 mg

Question: And the “Final average tumor weight” value [14]?
Answer: 5.55 mg

Question: What about the Relative antitumor activity [15] of the same compound?
Answer: 4

Question: What about the T/C [16] of the same compound?
Answer: 144%

Question: What about the No. of survivors [17] of the same compound?
Answer: 4

Question: And the Relative effect [18]?
Answer: 0.42

Question: What about the solubility [19] of the same compound?
Answer: > 8.11 mM
